Key:
[1] = test system: ACHN; experiment: Growth inhibition of human ACHN cells at 10 uM relative to control; format: functional; settings: read-out: GI
Procedure, shortened: (§1)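 Each cell line in a 60-line human tumour panel exposed to one 10 μM concentration. Growth inhibition percentage computed as 100 minus the percentage activity relative to control.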

[2] = test system: Mus musculus; experiment: Anticonvulsant activity in mouse assessed as protection against picrotoxin-induced seizure at 1 mmol/kg, ip administered 30 min prior to picrotoxin-challenge measured after 60 mins relative to control; format: functional
[3] = test system: SK-MEL-5; experiment: Growth inhibition of human SK-MEL-5 cells at 10 uM relative to control; format: functional; settings: read-out: GI; procedure, shortened: as §1
[4] = test system: Mus musculus; experiment: Anticonvulsant activity in mouse assessed as protection against strychnine-induced seizure at 1 mmol/kg, ip administered 30 min prior to strychnine-challenge measured after 60 mins relative to control; format: functional
[5] = test system: A549; experiment: Growth inhibition of human A549 cells at 10 uM relative to control; format: functional; settings: read-out: GI; procedure, shortened: as §1
[6] = test system: MDA-MB-231; experiment: Growth inhibition of human MDA-MB-231 cells at 10 uM relative to control; format: functional; settings: read-out: GI; procedure, shortened: as §1
[7] = test system: K562; experiment: Growth inhibition of human K562 cells at 10 uM relative to control; format: functional; settings: read-out: GI; procedure, shortened: as §1
[8] = test system: MDA-MB-435; experiment: Growth inhibition of human MDA-MB-435 cells at 10 uM relative to control; format: functional; settings: read-out: GI; procedure, shortened: as §1
[9] = test system: RXF 393; experiment: Growth inhibition of human RXF393 cells at 10 uM relative to control; format: functional; settings: read-out: GI; procedure, shortened: as §1
[10] = test system: UO-31; experiment: Growth inhibition of human UO31 cells at 10 uM relative to control; format: functional; settings: read-out: GI
Procedure, shortened: (§2)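 Single-dose screen across the 60-cell-line human tumor panel at 10 μM. Growth inhibition is reported as a percentage, taken as 100 minus the % growth relative to untreated control.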

[11] = organism: Mus musculus; experiment: Protective index, ratio of TD50 for mouse to ED50 for pentylenetetrazol-induced seizure in mouse; format: functional
Procedure, shortened: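 Mice. Index is TD50/ED50. TD50 is the dose causing minimal neurological toxicity in 50% of mice in the Chimney test. ED50 is the dose protecting 50% of mice against pentylenetetrazole-induced seizures. Both are estimated from testing at several doses.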

[12] = test system: SNB-75; experiment: Growth inhibition of human SNB75 cells at 10 uM relative to control; format: functional; settings: read-out: GI; procedure, shortened: as §2
[13] = test system: Mus musculus; experiment: Anticonvulsant activity in ip dosed mouse assessed as protection against pentylenetetrazol-induced seizure administered 30 min prior to pentylenetetrazol-challenge measured after 60 mins; format: functional
Procedure, shortened: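 Mice received several doses for quantification. ED50 taken as the dose protecting 50% of mice against pentylenetetrazol-induced seizures.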

[14] = test system: OVCAR-3; experiment: Growth inhibition of human OVCAR3 cells at 10 uM relative to control; format: functional; settings: read-out: GI; procedure, shortened: as §1
[15] = test system: MCF7; experiment: Growth inhibition of human MCF7 cells at 10 uM relative to control; format: functional; settings: read-out: GI; procedure, shortened: as §1
[16] = test system: RPMI-8226; experiment: Growth inhibition of human RPMI8226 cells at 10 uM relative to control; format: functional; settings: read-out: GI; procedure, shortened: as §1
[17] = test system: CAKI-1; experiment: Growth inhibition of human CAKI-1 cells at 10 uM relative to control; format: functional; settings: read-out: GI; procedure, shortened: as §1
[18] = Toxicity in ip dose mouse assessed as mortality; format: organism-based; settings: in vivo
Procedure, shortened: (§3)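 In mice, LD50 is the dose causing 50% mortality. ED50 is the dose protecting 50% of mice against pentylenetetrazole-induced seizures. Therapeutic index = LD50/ED50.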

[19] = test system: CCRF-CEM; experiment: Growth inhibition of human CCRF-CEM cells at 10 uM relative to control; format: functional; settings: read-out: GI; procedure, shortened: as §1
[20] = test system: PC-3; experiment: Growth inhibition of human PC3 cells at 10 uM relative to control; format: functional; settings: read-out: GI; procedure, shortened: as §1
[21] = test system: Mus musculus; experiment: Anticonvulsant activity in mouse assessed as protection against pentylenetetrazol-induced seizure at 1 mmol/kg, ip administered 30 min prior to pentylenetetrazol-challenge measured after 60 mins relative to control; format: functional
[22] = test system: SK-OV-3; experiment: Growth inhibition of human SKOV3 cells at 10 uM relative to control; format: functional; settings: read-out: GI; procedure, shortened: as §1
[23] = test system: EKVX; experiment: Growth inhibition of human EKVX cells at 10 uM relative to control; format: functional; settings: read-out: GI; procedure, shortened: as §1
[24] = test system: SF-539; experiment: Growth inhibition of human SF539 cells at 10 uM relative to control; format: functional; settings: read-out: GI; procedure, shortened: as §1
[25] = Neurotoxicity in ip dosed mouse assessed as impaired motor coordination administered 30 mins prior to test by chimney test; format: toxicity, organism-based; settings: in vivo
Procedure, shortened: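 Mice, Chimney test. TD50 is the dose that produces minimal neurological toxicity (impaired motor coordination) in 50% of animals, estimated from testing at several doses.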

[26] = test system: T47D; experiment: Growth inhibition of human T47D cells at 10 uM relative to control; format: functional; settings: read-out: GI; procedure, shortened: as §2
[27] = test system: UACC-62; experiment: Growth inhibition of human UACC62 cells at 10 uM relative to control; format: functional; settings: read-out: GI; procedure, shortened: as §2
[28] = test system: HL-60(TB); experiment: Growth inhibition of human HL-60(TB) cells at 10 uM relative to control; format: functional; settings: read-out: GI
Procedure, shortened: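 Single-dose screen at 10 μM across the 60-cell-line tumour panel. Percent growth inhibition = 100 minus percent growth activity relative to untreated control.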

[29] = Therapeutic index, ratio of LD50 for mouse to ED50 for pentylenetetrazol-induced seizure in mouse; format: organism-based; settings: in vivo, read-out: Ratio LD50/ED50; procedure, shortened: as §3
[30] = test system: Mus musculus; experiment: Anticonvulsant activity in mouse assessed as protection against maximal electroshock-induced seizure at 1 mmol/kg, ip administered 30 min prior to maximal electroshock-challenge measured after 60 mins relative to control; format: functional
[31] = test system: OVCAR-4; experiment: Growth inhibition of human OVCAR4 cells at 10 uM relative to control; format: functional; settings: read-out: GI; procedure, shortened: as §1
[32] = test system: MOLT-4; experiment: Growth inhibition of human MOLT4 cells at 10 uM relative to control; format: functional; settings: read-out: GI; procedure, shortened: as §1
[33] = test system: SN12C; experiment: Growth inhibition of human SN12C cells at 10 uM relative to control; format: functional; settings: read-out: GI; procedure, shortened: as §2

**Q.** For Cc1ccccc1-n1c(C)nc2cc(N3C(=O)CSC3c3ccc(Cl)cc3)ccc2c1=O (stereo not drawn), which inhibition of growth at 10 µM [1] is on record?
**A.** 3.5%

**Q.** And the Activity [2]?
**A.** 75%

**Q.** And the inhibition of growth at 10 µM [3]?
**A.** 4%

**Q.** What about the Activity [4] of the same molecule?
**A.** 0%

**Q.** And the inhibition of growth at 10 µM [5]?
**A.** 12%

**Q.** What about the inhibition of growth at 10 µM [6] of the same molecule?
**A.** 23.7%

**Q.** And the inhibition of growth at 10 µM [7]?
**A.** 8.4%

**Q.** What about the inhibition of growth at 10 µM [8] of the same molecule?
**A.** 7.7%

**Q.** What about the inhibition of growth at 10 µM [9] of the same molecule?
**A.** 3%

**Q.** And the inhibition of growth at 10 µM [10]?
**A.** 15%

**Q.** What about the “Ratio TD50/ED50” value [11] of the same molecule?
**A.** 1.5

**Q.** What about the inhibition of growth at 10 µM [12] of the same molecule?
**A.** 7.6%

**Q.** And the ED50 [13]?
**A.** 410 µmol/kg

**Q.** What about the inhibition of growth at 10 µM [14] of the same molecule?
**A.** 5.2%

**Q.** And the inhibition of growth at 10 µM [15]?
**A.** 5.2%

**Q.** What about the inhibition of growth at 10 µM [16] of the same molecule?
**A.** 9.2%

**Q.** What about the inhibition of growth at 10 µM [17] of the same molecule?
**A.** 3%

**Q.** And the LD50 [18]?
**A.** 1040 µmol/kg

**Q.** What about the inhibition of growth at 10 µM [19] of the same molecule?
**A.** 11.3%

**Q.** And the inhibition of growth at 10 µM [20]?
**A.** 8%

**Q.** And the Activity [21]?
**A.** 100%

**Q.** And the inhibition of growth at 10 µM [22]?
**A.** 29.2%

**Q.** What about the inhibition of growth at 10 µM [23] of the same molecule?
**A.** 4%

**Q.** What about the inhibition of growth at 10 µM [24] of the same molecule?
**A.** 5%

**Q.** What about the TD50 at 0.5 h [25] of the same molecule?
**A.** 600 µmol/kg

**Q.** And the inhibition of growth at 10 µM [26]?
**A.** 4%

**Q.** And the inhibition of growth at 10 µM [27]?
**A.** 18%

**Q.** What about the inhibition of growth at 10 µM [28] of the same molecule?
**A.** 6%

**Q.** And the selectivity ratio [29]?
**A.** 2.53

**Q.** What about the Activity [30] of the same molecule?
**A.** 100%

**Q.** And the inhibition of growth at 10 µM [31]?
**A.** 5%

**Q.** And the inhibition of growth at 10 µM [32]?
**A.** 39.1%

**Q.** And the inhibition of growth at 10 µM [33]?
**A.** 5%

— ChEMBL document CHEMBL1955778, “Design and synthesis of novel 7-aminoquinazoline derivatives: antitumor and anticonvulsant activities” (Bioorg Med Chem Lett, 2012)
